Assay outcomes deposited in PubChem BioAssay by The Scripps Research Institute Molecular Screening Center.
STAT1 act-1 – STAT1 signaling activation; actives 2.6% (n = 200,000); NIH 3T3 STAT1-luciferase reporter, IFN-gamma, luminescence; 100% = IFN-gamma alone, no compound; activation (% of control), % at 5.5 µM;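 active = activation above the screen-wide mean activation plus 3 SD, cut at about 130% in these data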;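 also: raw ratio to IFN-gamma control signal so 100% means no change and 0% no light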
STAT3 inh – STAT3 signaling inhibition | U3A cells, IL-6 STAT3-luciferase reporter, luminescence; host cell line lacks STAT1 | inhibition, % at 5.5 µM | actives 0.89% (n = 190,000) | AID 862;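 active = inhibition above the mean inhibition across all screened compounds plus 3 SD, cut at about 44% in these data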;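 also: 0% = DMSO only wells and 100% = 100 µM nifuroxazide control wells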
STAT1 inh – STAT1 signaling inhibition; NIH 3T3 STAT1-luciferase reporter, IFN-gamma, luminescence; inhibition, % at 5.5 µM; actives 0.35% (n = 200,000); AID 920;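 active = inhibition above a set limit, the mean inhibition across all tested compounds plus 3 SD, cut at about 34% in these data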;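 also: 0% = IFN-gamma with DMSO and 100% = IFN-gamma with 300 µM nifuroxazide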
STAT3 act-1 – increases IL-6 driven STAT3 reporter signal; activation (% of control), % at 5.6 µM; U3A cells, IL-6 STAT3-luciferase reporter, luminescence; 100% = signal with IL-6 EC80 alone; actives 0.91% (n = 190,000); AID 871;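 active = activation above the screen-wide mean of compound activation plus 3 SD, cut at about 130% in these data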;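 also: 0% = background luminescence of wells with medium and substrate only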
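System – human U3A cells carrying STAT3-luciferase construct · Probe or stimulus – Interleukin-6, 33 ng/mL · Schedule – compound 1 h, then IL-6 6 h at 37 °C · Signal – luminescence from STAT3-driven luciferase reporter · Evaluation – percent of IL-6-only median luminescence · Benchmarks – IL-6-only high control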
STAT3 act-2 – confirmation of STAT3 signaling activators; U3A STAT3-luciferase reporter, IL-6 potentiation, luminescence; U3A cells lack STAT1; 100 means same as IL-6 alone; potentiation (% of control), % at 5.7 µM; actives 64% (n = 1,200); shares compounds with STAT3 act-1; AID 1267;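 active = percent activation of the STAT3 luciferase reporter above a set limit taken from the earlier primary screen, cut at about 130% in these data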;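 also: 0% = background signal of medium plus substrate and 100% = median of IL-6 with DMSO wells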
NFkB act STAT3ct – NF-kappaB activation in STAT3 activator counter-screen; shares compounds with STAT3 act-1; human cells, NF-kappaB reporter activation; activation (% of control), % at 5.7 µM; actives 11% (n = 1,200); AID 1309; in the data active = activation above about 120%;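 also: reporter induced by TNF-alpha stimulation; 100% = median of stimulated DMSO wells and 0% = no signal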
STAT1 act-2 – activates STAT1, counter-screen to STAT3 activators; activation (% of control), % at 5.7 µM; shares compounds with STAT3 act-1; NIH 3T3 STAT1-luciferase reporter, IFN-gamma, luminescence; actives 13% (n = 1,200);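 active = activation above the solvent-only control well mean plus 3 SD, set per screening run, cut at about 120% in these data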;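 also: 100% = IFN-gamma with DMSO median signal so 100% means no change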
An asterisk follows results filed as active. Rows were chosen to be rich in hits. Some 4.3% of all compounds tested hit in one or more screens of this group.

What do the screens show for `COc1ccc(C2CC3(CC(C)(C)NC(=S)N3)Oc3cc(O)cc(C)c32)cc1` (stereo unspecified)?
STAT1 act-1: 105; STAT3 inh: -330; STAT1 inh: -6; STAT3 act-1: 363*; STAT3 act-2: 268*; NFkB act STAT3ct: 110; STAT1 act-2: 106

Results for CCC(=O)N(Cc1cc(=O)[nH]c2ccccc12)c1cccc(C)c1 ?
STAT1 act-1: 103; STAT3 inh: -48; STAT1 inh: -3; STAT3 act-1: 142*; STAT3 act-2: 124; NFkB act STAT3ct: 101; STAT1 act-2: 96

Results for Cc1nc(COC(=O)c2cc(O)c3ccccc3c2O)cs1 ?
STAT1 act-1: 93; STAT3 inh: -51; STAT1 inh: 8; STAT3 act-1: 140*; STAT3 act-2: 127; NFkB act STAT3ct: 100; STAT1 act-2: 89

What do the screens show for `CC12CCCCC1N(O)C(=O)C(=O)N2O` (stereo unspecified)?
STAT1 act-1: 99; STAT3 inh: -10; STAT1 inh: 1; STAT3 act-1: 104

Results for COc1cccc(-n2c(SCC(=O)Nc3cc(C)on3)nc3c([nH]c4ccccc43)c2=O)c1 ?
STAT1 act-1: 81; STAT3 inh: -48; STAT1 inh: 21; STAT3 act-1: 144*; STAT3 act-2: 135*; NFkB act STAT3ct: 100; STAT1 act-2: 90

Results for COc1ccc(C(=O)NNC(=O)CCn2nnc(-c3ccc(C)cc3)n2)cc1OC ?
STAT1 act-1: 102; STAT3 inh: 2; STAT1 inh: -3; STAT3 act-1: 99

How did CCn1c(=O)c(C(=O)NCCc2ccccc2)c(O)c2ccccc21 do in these assays?
STAT1 act-1: 101; STAT3 inh: -38; STAT1 inh: -1; STAT3 act-1: 137*; STAT3 act-2: 134*; NFkB act STAT3ct: 106; STAT1 act-2: 100

How did CCOC(=O)c1[nH]c2ccccc2c1NC(=O)CC(C)(C)C do in these assays?
STAT1 act-1: 74; STAT3 inh: -73; STAT1 inh: 28; STAT3 act-1: 164*; STAT3 act-2: 159*; NFkB act STAT3ct: 106; STAT1 act-2: 89

What do the screens show for `O=C1NC(c2cccs2)Nc2sc3c(c21)CCCC3` (stereo unspecified)?
STAT1 act-1: 101; STAT3 inh: -48; STAT1 inh: -1; STAT3 act-1: 143*; STAT3 act-2: 139*; NFkB act STAT3ct: 125*; STAT1 act-2: 119

How did O=C(CCN1CCOCC1)N1CCc2c([nH]c3ccccc23)C1c1cccc(Cl)c1 (stereo unspecified) do in these assays?
STAT1 act-1: 94; STAT3 inh: -41; STAT1 inh: 6; STAT3 act-1: 142*; STAT3 act-2: 172*; NFkB act STAT3ct: 110; STAT1 act-2: 87

What do the screens show for `Cc1cccc(Nc2nnc(SC/C(O)=C(\C#N)c3nc4ccccc4[nH]3)s2)c1`?
STAT1 act-1: 91; STAT3 inh: -55; STAT1 inh: 10; STAT3 act-1: 143*; STAT3 act-2: 153*; NFkB act STAT3ct: 102; STAT1 act-2: 95

What do the screens show for `O=c1[nH]c2ccccc2nc1Cc1ccccc1`?
STAT1 act-1: 98; STAT3 inh: 12; STAT1 inh: 2; STAT3 act-1: 92

Results for COc1ccc(C2CC3(CC(C)(C)NC(SC)=N3)Oc3cc(O)cc(C)c32)cc1 (stereo unspecified) ?
STAT1 act-1: 122; STAT3 inh: inactive; STAT1 inh: -25; STAT3 act-1: 537*; STAT3 act-2: 382*; NFkB act STAT3ct: 114; STAT1 act-2: 127*

Results for O=C(Nc1ccccc1N1CCN(C(=O)c2ccccc2)CC1)c1cc2ccccc2o1 ?
STAT1 act-1: 97; STAT3 inh: -46; STAT1 inh: 4; STAT3 act-1: 142*; STAT3 act-2: 126; NFkB act STAT3ct: 101; STAT1 act-2: 96

How did Cc1ccc(-c2nc(NCc3ccco3)c3ccccc3n2)cc1 do in these assays?
STAT1 act-1: 98; STAT3 inh: -46; STAT1 inh: 3; STAT3 act-1: 139*; STAT3 act-2: 153*; NFkB act STAT3ct: 109; STAT1 act-2: 109

How did CC1(C)CC(NC(=O)c2sc3cc(Cl)ccc3c2Cl)CC(C)(C)N1 do in these assays?
STAT1 act-1: 105; STAT3 inh: -2; STAT1 inh: -9; STAT3 act-1: 106

Results for CCCC(NC(=S)NCC1CCCO1)C12CC3CC(CC(C3)C1)C2 (stereo unspecified) ?
STAT1 act-1: 97; STAT3 inh: 1; STAT1 inh: 2; STAT3 act-1: 100

What do the screens show for `N#Cc1c(C(F)(F)F)cc(-c2ccc(Cl)c(Cl)c2)nc1SCCN1CCOCC1`?
STAT1 act-1: 89; STAT3 inh: -62; STAT1 inh: 12; STAT3 act-1: 160*; STAT3 act-2: 146*; NFkB act STAT3ct: 103; STAT1 act-2: 91

Results for O=C(/C=C/c1ccccc1)C1=C(O)C(=O)N(CCO)C1c1ccccc1[N+](=O)[O-] (stereo unspecified) ?
STAT1 act-1: 99; STAT3 inh: -47; STAT1 inh: -1; STAT3 act-1: 144*; STAT3 act-2: 152*; NFkB act STAT3ct: 104; STAT1 act-2: 82

What do the screens show for `O=C(O)C1C2CC3C(OC(=O)C31)C2Cl` (stereo unspecified)?
STAT1 act-1: 104; STAT3 inh: -1; STAT1 inh: -5; STAT3 act-1: 103

What do the screens show for `CCC(=O)Nc1ccc(-c2csc(C)n2)cc1`?
STAT1 act-1: 116; STAT3 inh: 1; STAT1 inh: -14; STAT3 act-1: 97

Results for Cc1c(N)cccc1-c1nc2ccccc2[nH]1 ?
STAT1 act-1: 115; STAT3 inh: -4; STAT1 inh: -16; STAT3 act-1: 107

What do the screens show for `Cc1ccc(C(=O)Nc2ccc3cn[nH]c3c2)cc1S(=O)(=O)N1CCCCC1`?
STAT1 act-1: 118; STAT3 inh: -41; STAT1 inh: -20; STAT3 act-1: 143*; STAT3 act-2: 139*; NFkB act STAT3ct: 116; STAT1 act-2: 142*

What do the screens show for `COC(=O)c1sccc1NC(=O)Nc1cccc(F)c1`?
STAT1 act-1: 127; STAT3 inh: -43; STAT1 inh: -29; STAT3 act-1: 150*; STAT3 act-2: 131; NFkB act STAT3ct: 121*; STAT1 act-2: 135*

How did O=C(c1ccc(C(=O)N2CCCc3ccccc32)s1)N1CCCc2ccccc21 do in these assays?
STAT1 act-1: 104; STAT3 inh: 20; STAT1 inh: -4; STAT3 act-1: 84

How did O=C(CCCn1cnc([N+](=O)[O-])n1)Nc1cccc2ccccc12 do in these assays?
STAT1 act-1: 105; STAT3 inh: -35; STAT1 inh: -6; STAT3 act-1: 138*; STAT3 act-2: 128; NFkB act STAT3ct: 102; STAT1 act-2: 106
